Consider two compounds from ChEMBL document CHEMBL1275487, “Reduced biocide susceptibility in Candida albicans biofilms” (Antimicrob Agents Chemother, 2008).

The test system of test [1] is Candida albicans. In words: Antifungal activity against Candida albicans DAY 185 assessed as inhibition of biofilm formation after 24 hrs by XTT reduction assay. The class given is functional, organism-based. The method in brief:
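Biocides were added to the wells at the time of inoculation in 96-well polystyrene plates (RPMI-MOPS, 10^6 to 10^7 cells/well) and incubated 24 h at 30°C (H2O2 1 to 1,000 mM; EtOH 0.05 to 50%; SDS 0.0004 to 0.4%). XTT reduction was then read. EC50 and EC80 are the concentrations giving 50% and 80% OD reduction versus no-drug controls. Triplicate, two occasions.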

In test [2] the test system is Candida albicans. Put plainly: Antifungal activity against Candida albicans K1 grown as planktonic cells by CLSI method. It counts as functional. The method in brief:
(§1)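 Planktonic biocide MICs were determined by CLSI broth microdilution using CLSI endpoints, with the standard CLSI inoculum (0.5 × 10^3 to 2.5 × 10^3 CFU/ml) in RPMI-MOPS. Triplicate, two occasions.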

For test [3], the system named is Candida albicans. Put plainly: FICI in Candida albicans DAY 185 after 24 hrs in presence of fluconazole. It counts as functional. The method in brief: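 Checkerboard format on 24 h mature biofilms, with each biocide combined with fluconazole (0.0625 to 1,000 μg/ml). Incubation was 24 h with the combination, followed by an XTT reduction readout against no-drug controls. Fractional inhibitory concentration indices were calculated to gauge how each biocide affects fluconazole activity.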

In test [4] the test system is Candida albicans. In words: Antifungal activity against Candida albicans K1 assessed as decrease mature biofilm burden after 24 hrs by XTT reduction assay. It counts as functional, organism-based. The method in brief: (§2)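 Biofilms formed in 96-well polystyrene plates in RPMI-MOPS, inoculum 10^6 to 10^7 cells/well, 24 h at 30°C, then washed twice with PBS. Biocides were added with fresh medium to the 24 h mature biofilms (H2O2 1 to 1,000 mM; EtOH 0.05 to 50%; SDS 0.0004 to 0.4%). After a further 24 h at 30°C, metabolic activity was read by XTT reduction. EC50 and EC80 are the concentrations giving 50% and 80% reduction in OD versus no-drug controls. Triplicate, two occasions.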
On the technique in general: Tetrazolium dyes change colour on reduction, which living cells bring about.

Test [5] deals with Candida parapsilosis. Put plainly: Antifungal activity against Candida parapsilosis 5986 assessed as decrease mature biofilm burden after 24 hrs by XTT reduction assay. The class given is functional, organism-based. The method in brief: as §2
In test [6] the test system is Candida albicans. In words: Antifungal activity against Candida albicans DAY 185 assessed as decrease mature biofilm burden after 24 hrs by XTT reduction assay. It counts as functional, organism-based. The method in brief:
as §2

The subject of test [7] is Candida albicans. In words: Antifungal activity against Candida albicans DAY 185 grown as planktonic cells by CLSI method. The class given is functional. The method in brief:
as §1

The subject of test [8] is Candida albicans. In words: Antifungal activity against Candida albicans DAY 185 grown as planktonic cells using 10^6 to 10^7 cells by CLSI method. The class given is functional, organism-based. The method in brief:
(§3)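 Planktonic susceptibility was tested by the CLSI method with the inoculum raised to the mature-biofilm cell density (10^6 to 10^7 cells/well) in RPMI-MOPS. EC50 and EC80 values were derived. Triplicate, two occasions.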

Test [9] deals with Candida albicans. In words: Antifungal activity against Candida albicans K1 grown as planktonic cells using 10^6 to 10^7 cells by CLSI method. It counts as functional, organism-based. The method in brief:
as §3

The subject of test [10] is Nakaseomyces glabratus. In words: Antifungal activity against Candida glabrata 5740 grown as planktonic cells using 10^6 to 10^7 cells by CLSI method. It counts as functional, organism-based. The method in brief: as §3
Test [11] has as its system Nakaseomyces glabratus. In words: Antifungal activity against Candida glabrata 5740 assessed as decrease mature biofilm burden after 24 hrs by XTT reduction assay. The class given is functional, organism-based. The method in brief: as §2
In test [12] the test system is Nakaseomyces glabratus. Put plainly: Antifungal activity against Candida glabrata 5740 grown as planktonic cells by CLSI method. The class given is functional. The method in brief:
as §1

The subject of test [13] is Candida parapsilosis. In words: Antifungal activity against Candida parapsilosis 5986 grown as planktonic cells using 10^6 to 10^7 cells by CLSI method. It counts as functional, organism-based. The method in brief:
as §3

Test [14] relates to Candida parapsilosis. Put plainly: Antifungal activity against Candida parapsilosis 5986 grown as planktonic cells by CLSI method. The class given is functional. The method in brief: as §1

As for `CCO` [ALCOHOL], the EC50 was determined as 35% in the test on Candida albicans [1]; 25% with Candida albicans [4]; 25% with Candida parapsilosis [5]; 35% with Candida albicans [6]; 6% in the test with Candida albicans [8]; 6% in the test on Candida albicans [9]. Also, the EC50 with Nakaseomyces glabratus [10] amounted to 13%; with Nakaseomyces glabratus [11], 25%; in the test on Candida parapsilosis [13], 6%. The EC80 is 35% in the test on Candida albicans [1]; 25% in the test on Candida albicans [4]; 25% with Candida parapsilosis [5]; 40% in the test on Candida albicans [6]; 13% in the test with Candida albicans [8]; 13% with Candida albicans [9]. Besides, the EC80 in the test on Nakaseomyces glabratus [10] worked out at 13%; in the test on Nakaseomyces glabratus [11], 25%; in the test with Candida parapsilosis [13], 6%. Further, the MIC is on record as 1.5% with Candida albicans [2], 3% with Candida albicans [7], 3% in the test on Nakaseomyces glabratus [12] and 1.5% in the test with Candida parapsilosis [14]. Moreover, the “fractional inhibitory concentration index (FICI)” value with Candida albicans [3] is less than 0.5.

Consider `CCCCCCCCCCCCOS(=O)(=O)[O-].[Na+]` [SODIUM LAURYL SULFATE], for which the EC50 worked out at 0.05% in the test with Candida albicans [1]; 0.05% in the test with Candida albicans [4]; 0.05% with Candida parapsilosis [5]; 0.15% in the test on Candida albicans [6]; 0.05% in the test on Candida albicans [8]; 0.03% with Candida albicans [9]. Besides, the results for the EC50 with Nakaseomyces glabratus [10], with Nakaseomyces glabratus [11] and in the test with Candida parapsilosis [13] were 0.03%, 0.05% and 0.03%, respectively. Further, the EC80 with Candida albicans [1] worked out at 0.1%; in the test with Candida albicans [4], 0.1%; in the test with Candida parapsilosis [5] it was 0.1%; in the test with Candida albicans [6] it was 0.15%; in the test on Candida albicans [8], 0.05%; in the test on Candida albicans [9] it was 0.05%. The EC80 in the test on Nakaseomyces glabratus [10] amounted to 0.03%; in the test with Nakaseomyces glabratus [11] it was 0.05%; in the test with Candida parapsilosis [13] it was 0.05%. Further, the MIC with Candida albicans [2], in the test with Candida albicans [7], with Nakaseomyces glabratus [12] and against Candida parapsilosis [14] was 0.01% in each case. Further, the “fractional inhibitory concentration index (FICI)” value in the test with Candida albicans [3] turned out to be 1.
